Experimental data as given in ChEMBL document CHEMBL4270671, “Pathway-Based Drug Repositioning for Cancers: Computational Prediction and Experimental Validation” (J Med Chem, 2018).
Calls of active or inactive are those of the source. The calls are words filed in the database; no cut-off is given here.

Columns and labels:
A549 [1] = experiment: Reduction in viability of human A549 cells after 6 hrs by fluorescence assay; type: functional, cell-based
Method in brief: (§1)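 A single multiplexed triplex kit read cell viability, cytotoxicity and apoptosis, with caspase-3/7 activity as the apoptosis marker. Compounds were tested over a range of concentrations on cancer lines and normal epithelial Het-1A cells, with DMSO as the vehicle control. Read-outs were compared against the DMSO wells.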

HET-1A [2] = experiment: Reduction in viability of human HET-1A cells after 6 hrs by fluorescence assay; type: cell-based; method in brief: as §1
Caco-2 [3] = experiment: Reduction in viability of human Caco2 cells after 6 hrs by fluorescence assay; type: functional, cell-based; method in brief: as §1
PC-3 [4] = experiment: Reduction in viability of human PC3 cells after 6 hrs by fluorescence assay; type: functional, cell-based; method in brief: as §1
ASPC1 [5] = experiment: Reduction in viability of human AsPC1 cells after 6 hrs by fluorescence assay; type: functional, cell-based; method in brief: as §1
ASPC1 [6] = experiment: Induction of apoptosis in human AsPC1 cells assessed as increase in caspase 3/7 activity after 6 hrs by caspase glo 3/7 assay; type: functional, cell-based; method in brief: as §1
HET-1A [7] = experiment: Cytotoxicity against human HET-1A cells after 6 hrs by fluorescence assay; type: cell-based; method in brief: as §1
Caco-2 [8] = experiment: Cytotoxicity against human Caco2 cells after 6 hrs by fluorescence assay; type: functional, cell-based; method in brief: as §1
PC-3 [9] = experiment: Induction of apoptosis in human PC3 cells assessed as increase in caspase 3/7 activity after 6 hrs by caspase glo 3/7 assay; type: functional, cell-based; method in brief: as §1
A549 [10] = experiment: Induction of apoptosis in human A549 cells assessed as increase in caspase 3/7 activity after 6 hrs by caspase glo 3/7 assay; type: functional, cell-based; method in brief: as §1
ASPC1 [11] = experiment: Cytotoxicity against human AsPC1 cells after 6 hrs by fluorescence assay; type: functional, cell-based; method in brief: as §1
A549 [12] = experiment: Cytotoxicity against human A549 cells after 6 hrs by fluorescence assay; type: functional, cell-based; method in brief: as §1
HET-1A [13] = experiment: Induction of apoptosis in human HET-1A cells assessed as increase in caspase 3/7 activity after 6 hrs by caspase glo 3/7 assay; type: cell-based; method in brief: as §1
PC-3 [14] = experiment: Cytotoxicity against human PC3 cells after 6 hrs by fluorescence assay; type: functional, cell-based; method in brief: as §1
Caco-2 [15] = experiment: Induction of apoptosis in human Caco2 cells assessed as increase in caspase 3/7 activity after 6 hrs by caspase glo 3/7 assay; type: functional, cell-based; method in brief: as §1

SMILES	Activity (A549 [1])	Activity (HET-1A [2])	Activity (Caco-2 [3])	Activity (PC-3 [4])	Activity (ASPC1 [5])	Activity (ASPC1 [6])	Activity (HET-1A [7])	Activity (Caco-2 [8])	Activity (PC-3 [9])	Activity (A549 [10])	Activity (ASPC1 [11])	Activity (A549 [12])	Activity (HET-1A [13])	Activity (PC-3 [14])	Activity (Caco-2 [15])
CC[C@H]1OC(=O)[C@H](C)[C@@H](O[C@H]2C[C@@](C)(OC)[C@@H](O)[C@H](C)O2)[C@H](C)[C@@H](O[C@@H]2O[C@H](C)C[C@H](N(C)C)[C@H]2O)[C@](C)(O)C[C@@H](C)[C@@H]2N[C@@H](COCCOC)O[C@H]([C@H]2C)[C@]1(C)O [DIRITHROMYCIN]	inactive	Toxic	inactive	inactive	inactive	–	–	–	–	–	–	–	–	–	–
CN(C)CCCN1c2ccccc2Sc2ccccc21 [PROMAZINE]	Dose-dependent effect	Dose-dependent effect	Dose-dependent effect	Dose-dependent effect	Dose-dependent effect	Active	Dose-dependent effect	Dose-dependent effect	Dose-dependent effect	Dose-dependent effect	Dose-dependent effect	Dose-dependent effect	Dose-dependent effect	Dose-dependent effect	Dose-dependent effect
O=C(Nc1ccc([N+](=O)[O-])cc1Cl)c1cc(Cl)ccc1O [NICLOSAMIDE]	Dose-dependent effect	Dose-dependent effect	Dose-dependent effect	Dose-dependent effect	Dose-dependent effect	Active	–	–	Dose-dependent effect	Active	–	–	–	–	Active
COC(=O)C1=C(C)NC(C)=C(C(=O)OCCN(C)Cc2ccccc2)C1c1cccc([N+](=O)[O-])c1 (stereo unspecified) [NICARDIPINE]	Dose-dependent effect	Dose-dependent effect	Dose-dependent effect	Dose-dependent effect	Dose-dependent effect	–	Dose-dependent effect	Dose-dependent effect	Dose-dependent effect	–	Dose-dependent effect	Dose-dependent effect	Dose-dependent effect	Dose-dependent effect	Dose-dependent effect
OC1(c2ccc(Cl)c(C(F)(F)F)c2)CCN(CCCC(c2ccc(F)cc2)c2ccc(F)cc2)CC1 [PENFLURIDOL]	Dose-dependent effect	Dose-dependent effect	Dose-dependent effect	Dose-dependent effect	Dose-dependent effect	Active	Dose-dependent effect	Dose-dependent effect	Dose-dependent effect	Dose-dependent effect	Dose-dependent effect	Dose-dependent effect	Dose-dependent effect	Dose-dependent effect	Dose-dependent effect
CN1[C@@H]2CCC[C@H]1CC(NC(=O)c1nn(C)c3ccccc13)C2 (stereo partly specified)	inactive	Toxic	inactive	inactive	inactive	–	–	–	–	–	–	–	–	–	–
CC(=O)Oc1ccccc1C(=O)Nc1ncc([N+](=O)[O-])s1	–	–	–	–	–	inactive	–	–	inactive	inactive	–	–	–	–	inactive
